Experiments:
Cathepsin S = Cathepsin S (Homo sapiens, UniProt P25774); test: Inhibition of cathepsin S
Procedure, shortened: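 Cathepsin S 0.7 nM with inhibitor (added in DMSO), 5 min at 37 °C in pH 6.1 phosphate buffer containing NaCl, DTT, EDTA and Tween-20. IC50 from V_i/V_o plot, converted to K_i via IC50 − E_t/2.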

Cathepsin B = Cathepsin B (Homo sapiens, UniProt P07858); test: Inhibition of cathepsin B
Procedure, shortened: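 Cathepsin B (2 nM) in pH 6.1 phosphate/NaCl/DTT/EDTA/Tween-20 buffer, preincubated with inhibitor (in DMSO) for 5 min at 37 °C. Cbz-Phe-Arg-AMC 2.5 µM then added and AMC followed for 5 min (ex 355/em 450 nm). Five inhibitor levels spanning 10–90% inhibition, in duplicate. IC50 from V_i/V_o plots, converted as K_i = IC50 − E_t/2.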

Cathepsin K = target: T1, Cathepsin K (Homo sapiens, UniProt P43235); test: Inhibition of cathepsin K
T1 sequence (P43235 whole entry): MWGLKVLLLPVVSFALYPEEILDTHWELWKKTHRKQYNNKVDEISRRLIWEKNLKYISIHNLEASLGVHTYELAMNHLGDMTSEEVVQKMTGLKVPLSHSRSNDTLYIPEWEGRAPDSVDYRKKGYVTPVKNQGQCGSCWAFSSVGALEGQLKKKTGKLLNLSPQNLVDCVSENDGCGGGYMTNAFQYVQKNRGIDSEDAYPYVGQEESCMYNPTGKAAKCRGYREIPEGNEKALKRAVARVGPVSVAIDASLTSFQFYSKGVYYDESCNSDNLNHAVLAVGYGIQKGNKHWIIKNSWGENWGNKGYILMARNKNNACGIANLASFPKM
Procedure, shortened: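 Cathepsin K at 10 nM, preincubated 5 min at 37 °C with DMSO-delivered inhibitor in pH 6.1 sodium phosphate buffer with NaCl, DTT, EDTA, Tween-20. Then 2.5 µM Cbz-Phe-Arg-AMC; AMC release monitored for 5 min (ex 355/em 450 nm). Duplicates at five inhibitor concentrations giving 10–90% inhibition. K_i = IC50 − E_t/2, with IC50 from V_i/V_o versus concentration.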

Procathepsin L = Procathepsin L (Homo sapiens, UniProt P07711); test: Inhibition of cathepsin L
Sequence of Procathepsin L (P07711 whole entry): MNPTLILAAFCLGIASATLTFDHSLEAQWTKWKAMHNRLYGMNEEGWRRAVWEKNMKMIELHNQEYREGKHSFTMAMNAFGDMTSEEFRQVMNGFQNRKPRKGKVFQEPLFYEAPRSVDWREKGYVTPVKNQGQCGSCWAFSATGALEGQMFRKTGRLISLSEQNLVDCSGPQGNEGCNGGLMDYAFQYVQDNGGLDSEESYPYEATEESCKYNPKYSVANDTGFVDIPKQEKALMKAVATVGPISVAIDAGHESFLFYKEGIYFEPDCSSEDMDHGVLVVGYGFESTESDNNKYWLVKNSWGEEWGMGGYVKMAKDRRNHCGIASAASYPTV

Sequence of Cathepsin S (P25774 whole entry): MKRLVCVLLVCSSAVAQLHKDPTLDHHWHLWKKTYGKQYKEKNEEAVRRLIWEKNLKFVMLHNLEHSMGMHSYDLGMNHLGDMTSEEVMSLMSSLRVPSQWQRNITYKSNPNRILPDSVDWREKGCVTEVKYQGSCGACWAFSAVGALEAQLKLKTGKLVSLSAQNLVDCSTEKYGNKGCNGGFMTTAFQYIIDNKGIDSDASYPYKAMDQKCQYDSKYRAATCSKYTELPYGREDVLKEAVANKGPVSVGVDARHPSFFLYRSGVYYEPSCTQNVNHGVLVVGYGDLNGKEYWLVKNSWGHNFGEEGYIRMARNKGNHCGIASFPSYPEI

Ki (Cathepsin S) [nM]	Ki (Cathepsin B) [nM]	Ki (Cathepsin K) [nM]	Ki (Procathepsin L) [nM]	Structure (SMILES)
48.7	> 15000	1280		CCCc1ccc(-c2ccccc2OCC=O)c(F)c1F
9.6	> 15000	1240	> 15000	CC(C)Cc1ccc(-c2ccccc2OCC=O)c(F)c1F
	> 15000	1510		O=CCOc1ccccc1-c1ccc(F)c(F)c1F

From ChEMBL document CHEMBL1143066, “Characterization and optimization of selective, nonpeptidic inhibitors of cathepsin S with an unprecedented binding mode” (J Med Chem, 2007)
